ChEMBL document CHEMBL4229554, “Design and Characterization of Novel Covalent Bromodomain and Extra-Terminal Domain (BET) Inhibitors Targeting a Methionine” (J Med Chem, 2018)
Calls of active or inactive are those of the source. The rule behind the calls is not given here.

Columns and labels:
[1] = biological target: T1, Bromodomain-containing protein 4 (Homo sapiens, UniProt O60885); test: Binding affinity to N-terminal His-tagged BRD4 (BD1) (unknown origin) assessed as change in melting temperature at 100 uM after 4 hrs by SYPRO orange protein staining-based thermal denaturation assay
In short: (§1)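 N-terminally His-tagged recombinant BRD4(BD1), 5 µM, incubated with 100 µM compound and 5X SYPRO Orange in 50 mM NaCl/50 mM HEPES pH 7.4 for 30 min or 4 h. Protein thermal shift melt gives ΔTm; more than one transition may be resolved.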

[2] = biological target: T1, Bromodomain-containing protein 4; test: Inhibition of N-terminal His-tagged BRD4 (BD2) (unknown origin) using biotinylated tetra-acetylated histone H4 peptide after 30 mins by alpha-screen assay
[3] = biological target: T1, Bromodomain-containing protein 4; test: Binding affinity to N-terminal His-tagged BRD4 (BD1) (unknown origin) assessed as change in melting temperature at 100 uM after 0.5 hrs by SYPRO orange protein staining-based thermal denaturation assay; in short: as §1
PBMC = test: Cytotoxicity against human PBMC assessed as reduction in cell viability after 24 hrs by cell-titer 96 aqueous one solution reagent-based assay
[4] = biological target: T1, Bromodomain-containing protein 4; test: Ratio of IC50 for inhibition of N-terminal His-tagged BRD4 (BD1) (unknown origin) using biotinylated tetra-acetylated histone H4 peptide after 4 hrs by alpha-screen assay to IC50 for inhibition of N-terminal His-tagged BRD4(BD1) (unknown origin) using biotinylated tetra-acetylated histone H4 peptide after 5 mins by alpha-screen assay
In short: (§2)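 AlphaScreen: N-terminally His-tagged BRD4(BD1) (20–200 nM) with biotinylated tetra-acetylated H4 peptide (3–75 nM) in 50 mM HEPES, 100 mM NaCl, 0.1% BSA, pH 7.4, under green light. Nickel-chelate acceptor and streptavidin donor beads at 2 µg/mL final, serially diluted compounds added. Luminescence read at 570 nm.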

[5] = biological target: T1, Bromodomain-containing protein 4; test: Inhibition of N-terminal His-tagged BRD4 (BD1) (unknown origin) using biotinylated tetra-acetylated histone H4 peptide after 4 hrs by alpha-screen assay; in short: as §2
MV4-11 [6] = test: Induction of apoptosis in human MV4-11 cells assessed as viable cells after 72 hrs by FITC annexin V-staining based flow cytometry (reference value: 96.4%); assay type: functional
[7] = biological target: T1, Bromodomain-containing protein 4; test: Inhibition of N-terminal His-tagged BRD4 (BD1) (unknown origin) using biotinylated tetra-acetylated histone H4 peptide after 1 hr by alpha-screen assay; in short: as §2
[8] = biological target: T1, Bromodomain-containing protein 4; test: Inhibition of N-terminal His-tagged BRD4 (BD1) (unknown origin) using biotinylated tetra-acetylated histone H4 peptide after 5 mins by alpha-screen assay; in short: as §2
[9] = biological target: T1, Bromodomain-containing protein 4; test: Inhibition of N-terminal His-tagged BRD4 (BD1) (unknown origin) using biotinylated tetra-acetylated histone H4 peptide after 30 mins by alpha-screen assay
MV4-11 [10] = test: Induction of apoptosis in human MV4-11 cells assessed as necrotic cells after 72 hrs by FITC annexin V-staining based flow cytometry (reference value: 0.21%); assay type: functional
MV4-11 [11] = test: Induction of apoptosis in human MV4-11 cells assessed as late apoptotic cells after 72 hrs by FITC annexin V-staining based flow cytometry (reference value: 1.53%); assay type: functional
MV4-11 [12] = test: Induction of apoptosis in human MV4-11 cells assessed as early apoptotic cells after 72 hrs by FITC annexin V-staining based flow cytometry (reference value: 1.87%); assay type: functional
[13] = biological target: T1, Bromodomain-containing protein 4; test: Inhibition of N-terminal His-tagged BRD4 (BD1/BD2) (unknown origin) using biotinylated tetra-acetylated histone H4 peptide after 30 mins by alpha-screen assay
MV4-11 [14] = test: Antiproliferative activity against human MV4-11 cells preincubated for 24 hrs by followed by compound washout measured after 48 hrs post compound washout by cell-titer 96 aqueous one solution reagent-based assay; assay type: functional
In short: (§3)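 Washout format: MV4-11 plated at 25,000 cells/well with two-fold dilutions, triplicate wells. Cells treated 24 h, compound removed and cells washed twice with conditioned media. Growth continued 48 h in compound-free media. Read with CellTiter 96 AQueous One reagent, absorbance 490 nm, expressed as % of DMSO control.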

MV4-11 [15] = test: Antiproliferative activity against human MV4-11 cells incubated for 24 hrs followed by compound removal and further incubation for 48 hrs by cell-titer 96 aqueous one solution reagent-based assay; assay type: functional; in short: as §3
[16] = biological target: Histone acetyltransferase p300 (Homo sapiens) (UniProt Q09472); test: Binding affinity to P300 (unknown origin) assessed as change in melting temperature at 100 uM after 0.5 to 4 hrs by SYPRO orange protein staining-based thermal denaturation assay
Chain of Histone acetyltransferase p300 (Homo sapiens) (Q09472 whole entry, the tested form may be a part): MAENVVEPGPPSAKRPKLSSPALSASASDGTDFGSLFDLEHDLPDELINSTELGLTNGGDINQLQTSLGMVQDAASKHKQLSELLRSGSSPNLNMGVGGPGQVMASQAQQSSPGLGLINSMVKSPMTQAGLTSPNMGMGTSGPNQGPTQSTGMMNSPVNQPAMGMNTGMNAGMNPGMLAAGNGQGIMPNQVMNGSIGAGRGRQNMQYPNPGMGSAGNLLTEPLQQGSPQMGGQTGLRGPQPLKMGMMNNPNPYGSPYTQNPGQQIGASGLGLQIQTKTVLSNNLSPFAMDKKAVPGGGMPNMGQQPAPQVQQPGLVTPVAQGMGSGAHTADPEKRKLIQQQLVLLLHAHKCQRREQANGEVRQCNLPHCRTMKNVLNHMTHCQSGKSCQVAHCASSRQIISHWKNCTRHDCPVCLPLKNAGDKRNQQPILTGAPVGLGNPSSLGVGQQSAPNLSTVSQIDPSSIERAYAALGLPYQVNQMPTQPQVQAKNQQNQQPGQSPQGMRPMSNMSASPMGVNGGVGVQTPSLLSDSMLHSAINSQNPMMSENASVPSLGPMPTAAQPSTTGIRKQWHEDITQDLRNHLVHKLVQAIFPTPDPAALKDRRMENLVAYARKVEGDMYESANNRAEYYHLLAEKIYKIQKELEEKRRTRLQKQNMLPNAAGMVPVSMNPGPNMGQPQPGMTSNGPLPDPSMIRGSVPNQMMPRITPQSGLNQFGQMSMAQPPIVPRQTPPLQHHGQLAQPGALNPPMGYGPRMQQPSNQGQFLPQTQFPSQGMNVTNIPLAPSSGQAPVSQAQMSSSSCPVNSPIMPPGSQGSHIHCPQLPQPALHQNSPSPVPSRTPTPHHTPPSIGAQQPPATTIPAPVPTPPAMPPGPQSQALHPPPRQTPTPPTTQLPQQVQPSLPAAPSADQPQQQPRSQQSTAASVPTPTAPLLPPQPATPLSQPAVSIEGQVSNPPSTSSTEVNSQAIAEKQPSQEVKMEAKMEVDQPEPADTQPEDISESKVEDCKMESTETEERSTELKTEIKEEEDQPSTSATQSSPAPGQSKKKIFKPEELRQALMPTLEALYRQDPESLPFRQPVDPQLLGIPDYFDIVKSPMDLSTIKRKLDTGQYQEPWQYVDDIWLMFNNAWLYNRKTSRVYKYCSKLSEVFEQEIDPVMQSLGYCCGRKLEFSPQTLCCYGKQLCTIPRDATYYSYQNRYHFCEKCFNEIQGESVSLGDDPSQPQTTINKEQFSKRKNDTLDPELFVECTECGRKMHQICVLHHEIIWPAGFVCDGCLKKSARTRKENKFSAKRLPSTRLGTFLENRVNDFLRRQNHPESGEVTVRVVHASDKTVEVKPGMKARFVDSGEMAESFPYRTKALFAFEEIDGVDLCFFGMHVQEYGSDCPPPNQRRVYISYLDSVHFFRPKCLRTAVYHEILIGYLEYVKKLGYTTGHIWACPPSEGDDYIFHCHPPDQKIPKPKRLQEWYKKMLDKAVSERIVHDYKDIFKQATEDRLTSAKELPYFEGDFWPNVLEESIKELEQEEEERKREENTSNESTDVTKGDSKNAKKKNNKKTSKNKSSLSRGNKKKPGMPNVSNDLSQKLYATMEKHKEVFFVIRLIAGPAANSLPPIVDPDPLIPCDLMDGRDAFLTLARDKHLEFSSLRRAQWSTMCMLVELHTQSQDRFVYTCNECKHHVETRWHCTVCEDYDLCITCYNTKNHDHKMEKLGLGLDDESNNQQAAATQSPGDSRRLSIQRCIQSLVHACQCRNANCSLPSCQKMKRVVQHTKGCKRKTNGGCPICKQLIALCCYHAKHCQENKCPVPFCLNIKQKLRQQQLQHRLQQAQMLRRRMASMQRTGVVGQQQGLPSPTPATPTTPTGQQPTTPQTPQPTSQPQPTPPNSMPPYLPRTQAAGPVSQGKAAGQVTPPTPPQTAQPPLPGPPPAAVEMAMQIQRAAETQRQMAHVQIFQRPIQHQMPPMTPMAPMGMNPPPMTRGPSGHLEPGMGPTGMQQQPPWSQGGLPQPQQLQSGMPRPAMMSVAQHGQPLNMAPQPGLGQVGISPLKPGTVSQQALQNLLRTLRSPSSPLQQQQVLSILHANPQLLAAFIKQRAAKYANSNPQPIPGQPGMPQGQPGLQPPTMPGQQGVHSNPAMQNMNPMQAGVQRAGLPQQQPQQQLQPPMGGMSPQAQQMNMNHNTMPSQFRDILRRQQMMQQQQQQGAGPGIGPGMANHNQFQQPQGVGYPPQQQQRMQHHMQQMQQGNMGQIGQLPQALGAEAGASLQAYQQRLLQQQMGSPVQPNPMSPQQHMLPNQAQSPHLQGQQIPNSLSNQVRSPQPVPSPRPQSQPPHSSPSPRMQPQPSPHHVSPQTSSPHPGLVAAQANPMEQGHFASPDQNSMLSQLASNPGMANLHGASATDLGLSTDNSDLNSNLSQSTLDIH
In short: (§4)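 Thermal shift (PTS) screen of non-BET bromodomains. Each domain at 5 µM incubated with 100 µM covalent or control compound plus 5X SYPRO Orange in 50 mM NaCl/50 mM HEPES pH 7.4 for 30 min or 4 h. Change in Tm recorded, with a search for a high-Tm species.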

Peregrin (Homo sapiens) = biological target: T2, Peregrin (Homo sapiens) (UniProt P55201); test: Binding affinity to BRPF1 (unknown origin) assessed as change in melting temperature at 100 uM after 0.5 to 4 hrs by SYPRO orange protein staining-based thermal denaturation assay; in short: as §4
T2 sequence (whole entry): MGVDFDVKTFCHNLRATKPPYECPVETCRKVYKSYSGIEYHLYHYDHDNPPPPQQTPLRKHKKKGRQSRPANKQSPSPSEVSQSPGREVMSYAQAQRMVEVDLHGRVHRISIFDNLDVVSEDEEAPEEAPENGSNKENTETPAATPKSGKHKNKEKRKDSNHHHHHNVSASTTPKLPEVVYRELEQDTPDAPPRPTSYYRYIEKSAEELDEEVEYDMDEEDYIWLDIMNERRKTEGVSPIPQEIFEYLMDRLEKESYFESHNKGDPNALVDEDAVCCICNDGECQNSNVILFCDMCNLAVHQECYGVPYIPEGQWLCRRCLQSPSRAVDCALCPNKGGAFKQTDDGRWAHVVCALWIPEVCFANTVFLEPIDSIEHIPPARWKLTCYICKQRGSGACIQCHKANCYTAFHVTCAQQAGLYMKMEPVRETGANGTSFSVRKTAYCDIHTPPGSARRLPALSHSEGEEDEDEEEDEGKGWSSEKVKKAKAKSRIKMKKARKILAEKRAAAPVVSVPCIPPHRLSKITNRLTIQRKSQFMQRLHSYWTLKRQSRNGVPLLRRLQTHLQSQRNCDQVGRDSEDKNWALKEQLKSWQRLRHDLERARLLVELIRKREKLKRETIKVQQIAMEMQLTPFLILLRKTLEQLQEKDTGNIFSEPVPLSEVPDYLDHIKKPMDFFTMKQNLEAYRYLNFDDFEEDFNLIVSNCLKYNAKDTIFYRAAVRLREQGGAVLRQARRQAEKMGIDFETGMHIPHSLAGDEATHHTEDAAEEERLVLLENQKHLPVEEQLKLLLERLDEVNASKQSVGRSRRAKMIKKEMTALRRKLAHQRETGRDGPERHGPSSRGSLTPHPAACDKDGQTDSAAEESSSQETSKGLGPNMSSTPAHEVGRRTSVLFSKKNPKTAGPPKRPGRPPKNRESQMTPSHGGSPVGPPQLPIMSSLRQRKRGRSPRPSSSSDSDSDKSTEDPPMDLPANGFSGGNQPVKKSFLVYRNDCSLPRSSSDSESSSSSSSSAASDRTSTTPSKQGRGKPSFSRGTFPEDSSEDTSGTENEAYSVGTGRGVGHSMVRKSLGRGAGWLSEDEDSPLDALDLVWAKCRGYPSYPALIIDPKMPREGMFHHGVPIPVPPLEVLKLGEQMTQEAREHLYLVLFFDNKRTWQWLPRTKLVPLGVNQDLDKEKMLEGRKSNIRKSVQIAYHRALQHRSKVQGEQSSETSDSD

[17] = biological target: SWI/SNF-related matrix-associated actin-dependent regulator of chromatin subfamily A member 4 (Homo sapiens) (UniProt P51532); test: Binding affinity to BRG1 (unknown origin) assessed as change in melting temperature at 100 uM after 0.5 to 4 hrs by SYPRO orange protein staining-based thermal denaturation assay; in short: as §4
[18] = biological target: T1, Bromodomain-containing protein 4; test: Binding affinity to N-terminal His-tagged BRD4 (BD1) (unknown origin) assessed as change in melting temperature incubated for 4 hrs in presence of increasing concentrations of methionine by SYPRO orange protein staining-based thermal denaturation assay
In short: (§5)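 Preformed BRD4(BD1)–compound covalent complex incubated with excess free cysteine or methionine. Reversibility assessed by SYPRO Orange thermal denaturation, monitoring the complex's Tm.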

[19] = biological target: Transcription initiation factor TFIID subunit 1 (Homo sapiens) (UniProt P21675); test: Binding affinity to TAF1(2) (unknown origin) assessed as change in melting temperature at 100 uM after 0.5 to 4 hrs by SYPRO orange protein staining-based thermal denaturation assay; in short: as §4
Chain of Transcription initiation factor TFIID subunit 1 (Homo sapiens) (P21675 whole entry): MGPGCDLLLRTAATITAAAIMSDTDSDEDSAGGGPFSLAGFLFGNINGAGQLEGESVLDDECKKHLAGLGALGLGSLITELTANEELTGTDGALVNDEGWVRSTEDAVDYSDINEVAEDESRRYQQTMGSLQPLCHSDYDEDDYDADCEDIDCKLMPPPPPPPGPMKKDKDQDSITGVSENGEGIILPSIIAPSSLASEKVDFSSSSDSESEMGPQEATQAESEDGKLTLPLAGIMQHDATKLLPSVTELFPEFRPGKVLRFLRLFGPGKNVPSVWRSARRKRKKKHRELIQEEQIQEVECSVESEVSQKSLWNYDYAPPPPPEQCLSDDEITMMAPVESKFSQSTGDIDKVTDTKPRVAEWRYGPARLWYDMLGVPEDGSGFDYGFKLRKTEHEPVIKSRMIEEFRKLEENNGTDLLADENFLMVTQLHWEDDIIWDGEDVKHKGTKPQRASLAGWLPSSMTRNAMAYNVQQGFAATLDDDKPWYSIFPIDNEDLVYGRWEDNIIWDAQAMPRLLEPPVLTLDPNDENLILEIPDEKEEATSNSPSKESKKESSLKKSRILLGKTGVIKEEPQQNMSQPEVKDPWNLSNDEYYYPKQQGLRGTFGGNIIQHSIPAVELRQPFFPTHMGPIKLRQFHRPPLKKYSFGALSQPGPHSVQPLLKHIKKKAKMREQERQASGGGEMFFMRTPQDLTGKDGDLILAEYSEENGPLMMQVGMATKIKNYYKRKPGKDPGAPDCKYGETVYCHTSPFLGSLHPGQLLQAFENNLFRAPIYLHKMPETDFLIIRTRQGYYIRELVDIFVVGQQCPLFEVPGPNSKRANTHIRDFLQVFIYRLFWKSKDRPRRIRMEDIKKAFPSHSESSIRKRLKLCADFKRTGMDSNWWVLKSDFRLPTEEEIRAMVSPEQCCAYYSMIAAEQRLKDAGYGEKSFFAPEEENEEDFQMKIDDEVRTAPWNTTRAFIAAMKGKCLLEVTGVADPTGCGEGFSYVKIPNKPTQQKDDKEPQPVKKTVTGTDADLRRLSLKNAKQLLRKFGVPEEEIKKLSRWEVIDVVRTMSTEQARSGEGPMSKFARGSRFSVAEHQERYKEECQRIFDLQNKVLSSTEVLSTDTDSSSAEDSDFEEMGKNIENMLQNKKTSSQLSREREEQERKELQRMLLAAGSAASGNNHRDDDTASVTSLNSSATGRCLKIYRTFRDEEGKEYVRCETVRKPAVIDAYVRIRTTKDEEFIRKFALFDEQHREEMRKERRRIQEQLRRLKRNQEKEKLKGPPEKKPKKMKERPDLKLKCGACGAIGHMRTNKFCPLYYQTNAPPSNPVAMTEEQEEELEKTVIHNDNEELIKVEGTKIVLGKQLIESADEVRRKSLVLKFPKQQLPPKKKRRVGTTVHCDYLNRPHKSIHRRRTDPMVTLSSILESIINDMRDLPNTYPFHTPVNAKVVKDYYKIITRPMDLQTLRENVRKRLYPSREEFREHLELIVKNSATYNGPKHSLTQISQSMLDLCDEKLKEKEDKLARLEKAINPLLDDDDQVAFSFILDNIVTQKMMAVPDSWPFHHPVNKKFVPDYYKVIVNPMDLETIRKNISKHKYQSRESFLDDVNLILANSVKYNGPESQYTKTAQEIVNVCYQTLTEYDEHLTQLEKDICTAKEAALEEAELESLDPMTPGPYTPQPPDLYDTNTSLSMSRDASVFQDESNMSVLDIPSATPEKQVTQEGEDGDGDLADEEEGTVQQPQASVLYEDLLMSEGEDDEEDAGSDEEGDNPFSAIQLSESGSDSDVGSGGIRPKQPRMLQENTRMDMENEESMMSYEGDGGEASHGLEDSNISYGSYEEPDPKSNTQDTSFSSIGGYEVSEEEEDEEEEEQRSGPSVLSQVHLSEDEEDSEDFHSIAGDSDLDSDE

[20] = biological target: T1, Bromodomain-containing protein 4; test: Binding affinity to N-terminal His-tagged BRD4 (BD1) (unknown origin) assessed as change in melting temperature incubated for 4 hrs in presence of increasing concentrations of cysteine amino acids by SYPRO orange protein staining-based thermal denaturation assay; in short: as §5
[21] = biological target: CREB-binding protein (Homo sapiens) (UniProt Q92793); test: Binding affinity to CREBBP (unknown origin) assessed as change in melting temperature at 100 uM after 0.5 to 4 hrs by SYPRO orange protein staining-based thermal denaturation assay; in short: as §4
[22] = biological target: PH-interacting protein (Homo sapiens) (UniProt Q8WWQ0); test: Binding affinity to PHIP (unknown origin) assessed as change in melting temperature at 100 uM after 0.5 to 4 hrs by SYPRO orange protein staining-based thermal denaturation assay; in short: as §4
[23] = biological target: T1, Bromodomain-containing protein 4; test: Irreversible inhibition of BRD4 in human MV4-11 cells assessed as suppression of BCL2 mRNA levels preincubated for 4 hrs followed by compound washout measured after 4 to 24 hrs post washout by RT-PCR analysis; assay type: cell-based
In short: (§6)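 MV4-11 cells, 50,000/well, exposed for 4 h at 37 °C, 5% CO2 to compound in IMDM + 10% FBS (0.2% DMSO final; DMSO-only control). Cells washed 3 times with conditioned media and placed in compound-free media, then harvested after washout for mRNA capture. One-step TaqMan real-time PCR with cyclophilin A reference. Results given as % of DMSO control.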

MV4-11 [24] = test: Antiproliferative activity against human MV4-11 cells after 48 hrs by cell-titer 96 aqueous one solution reagent-based assay; assay type: functional
In short: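 MV4-11 seeded at 25,000–50,000 cells/well with two-fold compound dilutions added at seeding, triplicate wells. DMSO 0.1% final as negative control. Continuous treatment at 37 °C, 5% CO2, measured at 48 h. CellTiter 96 AQueous One reagent for 3 h, then absorbance at 490 nm. % proliferation = (OD sample − OD blank)/OD DMSO × 100. IC50 taken from dose–response.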

[25] = biological target: T1, Bromodomain-containing protein 4; test: Irreversible inhibition of BRD4 in human MV4-11 cells assessed as suppression of MYC mRNA levels preincubated for 4 hrs followed by compound washout measured after 4 to 24 hrs post washout by RT-PCR analysis; assay type: cell-based; in short: as §6
[26] = biological target: T1, Bromodomain-containing protein 4; test: Irreversible inhibition of BRD4 in human MV4-11 cells assessed as suppression of CCR1 mRNA levels preincubated for 4 hrs followed by compound washout measured after 4 to 24 hrs post washout by RT-PCR analysis; assay type: cell-based; in short: as §6
[27] = biological target: T1, Bromodomain-containing protein 4; test: Irreversible inhibition of BRD4 in human MV4-11 cells assessed as suppression of IL1RN mRNA levels preincubated for 4 hrs followed by compound washout measured after 4 to 24 hrs post washout by RT-PCR analysis; assay type: cell-based; in short: as §6
[28] = biological target: T1, Bromodomain-containing protein 4; test: Irreversible inhibition of BRD4 in human MV4-11 cells assessed as suppression of […] mRNA levels preincubated for 4 hrs followed by compound washout measured after 4 to 24 hrs post washout by RT-PCR analysis; assay type: cell-based; in short: as §6

Row | Activity [1] | IC50 [2] | Activity [3] | Ratio IC50 [4] | IC50 [5] | IC50 [7] | IC50 [8] | IC50 [9] | IC50 [13] | Activity [16] | Activity (Peregrin (Homo sapiens)) | Activity [17] | Activity [19] | SMILES | Activity (PBMC) | Activity (MV4-11 [6]) | Activity (MV4-11 [10]) | Activity (MV4-11 [11]) | Activity (MV4-11 [12]) | Activity (MV4-11 [14]) | Activity (MV4-11 [15]) | also measured
1 | Active | 10 nM | Active | 1 | 19 nM | 8 nM | 17 nM | 20 nM | 50 nM |  |  |  |  | Cc1noc(C)c1-c1cc(N)c2ncn(Cc3ccccc3)c2c1 | Non-Toxic | 17.6% | 13.3% | 24.2% | 45% |  |  | 
2 | Active | 50 nM | Active | 18 | 15 nM | 75 nM | 274 nM | 50 nM | 60 nM |  |  |  |  | Cc1noc(C)c1-c1cc(N)c2ncn(Cc3ccc(C4CO4)cc3)c2c1 (stereo not given) | Non-Toxic | 12.5% | 2.05% | 19.6% | 65.9% | Active | Active | 
3 |  | 80 nM |  |  |  |  |  | 230 nM | 280 nM | inactive | inactive | inactive | inactive | Cc1noc(C)c1-c1ccc(=O)n(Cc2ccccc2)c1 |  |  |  |  |  |  |  | ΔTm [3]: 5 °C; Activity [18]: Active; Activity [20]: Active; Activity [21]: inactive; Activity [22]: inactive
4 | Active | 130 nM | Active |  |  |  |  | 160 nM |  | inactive | inactive | inactive | inactive | Cc1noc(C)c1-c1ccc(=O)n(Cc2ccc(C3CO3)c(F)c2)c1 (stereo not given) |  |  |  |  |  | Active | Active | inhibition [23]: Active; Activity (MV4-11 [24]): Active; inhibition [25]: Active; Activity [21]: inactive; inhibition [26]: Active; Activity [22]: inactive; inhibition [27]: Active; inhibition [28]: Active
